The source made the active and inactive calls. The rule behind the calls is not given here.
Legend:
T47D = experiment: Antitumor activity against human T47D cells up to 50 uM after 3 days by WST1 assay; assay type: functional, cell-based
Method in brief: (§1)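 Cell lines grown in Iscove's MDM with 5% FCS, 50 µM 2-mercaptoethanol, penicillin and streptomycin; suspension lines kept at 0.5-1.5 × 10^6 cells/mL, adherent lines subconfluent. Cells seeded in triplicate at 10^4 cells/100 µL. Compounds were dissolved in water and added immediately at 0 to 100 µM final. WST.1 read at 440 nm on day 3; IC50 taken from OD versus concentration plots.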

[1] = Cytotoxicity against human CCD-967 cells up to 50 uM after 3 days by WST1 assay; assay type: cell-based; settings: ccd-967, 72 h
Method in brief: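 Cells grown in Iscove's MDM with 5% FCS, 50 µM 2-mercaptoethanol and antibiotics, kept subconfluent if adherent. Seeded in triplicate at 10^4 cells/100 µL with compounds (in water) added at once, 0 to 100 µM final. WST.1 formazan read at 440 nm on day 3; IC50 from OD versus concentration.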

[2] = Antitumor activity against human OCI-LY7 cells after 3 days by WST1 assay; assay type: functional, cell-based; settings: OCI-Ly7, 72 h; method in brief: as §1
[3] = Antitumor activity against human MDA468 cells after 3 days by WST1 assay; assay type: functional, cell-based; settings: MDA-MB-468, 72 h; method in brief: as §1
PC-3 = experiment: Antitumor activity against human PC3 cells up to 50 uM after 3 days by WST1 assay; assay type: functional, cell-based; method in brief: as §1
[4] = Antitumor activity against human OCI-AML1 cells after 3 days by WST1 assay; assay type: functional, cell-based; settings: ML1, 72 h; method in brief: as §1
[5] = Antitumor activity against human OCI-My 2 cells after 3 days by WST1 assay; assay type: functional, cell-based; settings: 72 h; method in brief: as §1
OVCAR-4 = experiment: Antitumor activity against human OVCAR4 cells after 3 days by WST1 assay; assay type: functional, cell-based; settings: for IC50: OVCAR-4, 72 h; method in brief: as §1
MCF7 [6] = experiment: Antitumor activity against human MCF7 cells after 3 days by WST1 assay; assay type: functional, cell-based; settings: MCF7, 72 h; method in brief: as §1
COLO 205 = experiment: Antitumor activity against human COLO205 cells after 3 days by WST1 assay; assay type: functional, cell-based; settings: for IC50: COLO 205, 72 h; method in brief: as §1
[7] = Antitumor activity against human SKW3 cells after 3 days by WST1 assay; assay type: functional, cell-based; settings: SKW3, 72 h; method in brief: as §1
SNB-19 = experiment: Antitumor activity against human SNB19 cells up to 50 uM after 3 days by WST1 assay; assay type: functional, cell-based; method in brief: as §1
OCI-AML2 = experiment: Antitumor activity against human OCI-AML2 cells after 3 days by WST1 assay; assay type: functional, cell-based; settings: OCI-AML2, 72 h; method in brief: as §1
MDA-MB-468 = experiment: Antitumor activity against human MDA468 cells up to 50 uM after 3 days by WST1 assay; assay type: functional, cell-based; method in brief: as §1
MCF7 [8] = experiment: Antitumor activity against human MCF7 cells up to 50 uM after 3 days by WST1 assay; assay type: functional, cell-based; method in brief: as §1
Hs-578T = experiment: Antitumor activity against human Hs 578T cells up to 50 uM after 3 days by WST1 assay; assay type: functional, cell-based; method in brief: as §1
[9] = Antitumor activity against human LOX cells after 3 days by WST1 assay; assay type: functional, cell-based; settings: 72 h; method in brief: as §1

| Structure (SMILES) | Activity (T47D) | Activity [1] | IC50 [2] | IC50 [3] | Activity (PC-3) | IC50 [4] | IC50 [5] | IC50 (OVCAR-4) | IC50 (MCF7 [6]) | IC50 (COLO 205) | IC50 [7] | Activity (SNB-19) | IC50 (OCI-AML2) | Activity (MDA-MB-468) | Activity (MCF7 [8]) | Activity (Hs-578T) | IC50 [9] | Activity (OVCAR-4) | Activity (COLO 205) |
| --- | --- | --- | --- | --- | --- | --- | --- | --- | --- | --- | --- | --- | --- | --- | --- | --- | --- | --- | --- |
| N#Cc1cc(=O)[nH]c(=O)n1[C@@H]1O[C@H](CO)[C@@H](O)[C@H]1O | inactive | Not Active | > 50 µM | > 50 µM | inactive | > 50 µM | > 50 µM | > 50 µM | > 50 µM | > 50 µM | > 50 µM | inactive | > 50 µM | inactive | inactive | inactive | > 50 µM | – | – |
| O=c1[nH]c(=O)n([C@@H]2O[C@H](CO)[C@@H](O)[C@H]2O)c(I)c1F | inactive | Not Active | > 50 µM | > 50 µM | inactive | > 50 µM | > 50 µM | > 50 µM | > 50 µM | > 50 µM | > 50 µM | inactive | > 50 µM | inactive | inactive | inactive | > 50 µM | – | – |
| COC(=O)c1cc(=O)[nH]c(=O)n1[C@@H]1O[C@H](CO)[C@@H](O)[C@H]1O | inactive | Not Active | > 50 µM | > 50 µM | inactive | > 50 µM | 42.3 µM | > 50 µM | > 50 µM | > 50 µM | > 50 µM | inactive | > 50 µM | inactive | inactive | inactive | > 50 µM | – | – |
| CCc1c(F)c(=O)[nH]c(=O)n1[C@@H]1O[C@H](CO)[C@@H](O)[C@H]1O | inactive | Not Active | 1.9 µM | 5.3 µM | inactive | 2.1 µM | 1.4 µM | – | 31.4 µM | – | 1.2 µM | inactive | – | – | – | inactive | 4.5 µM | – | – |
| CC(=O)OC[C@H]1O[C@@H](n2c(I)cc(=O)[nH]c2=O)[C@H](O)[C@@H]1O | inactive | Not Active | 36.2 µM | > 50 µM | inactive | 15.2 µM | 1.3 µM | > 50 µM | 4.4 µM | > 50 µM | 1.6 µM | inactive | 11.7 µM | inactive | – | inactive | 1.1 µM | – | – |
| O=c1[nH]c(=O)n([C@@H]2O[C@H](CO)[C@@H](O)[C@H]2O)c(I)c1Br | inactive | Not Active | > 50 µM | > 50 µM | inactive | > 50 µM | > 50 µM | > 50 µM | > 50 µM | > 50 µM | > 50 µM | inactive | > 50 µM | inactive | inactive | inactive | > 50 µM | – | – |
| O=c1[nH]c(=O)n([C@@H]2O[C@H](CO)[C@@H](O)[C@H]2O)cc1F [5-FLUOROURIDINE] | inactive | Not Active | – | – | inactive | – | – | – | – | – | – | inactive | – | inactive | inactive | inactive | – | – | – |
| O=c1cc(NO)n([C@@H]2O[C@H](CO)[C@@H](O)[C@H]2O)c(=O)[nH]1 | inactive | Not Active | > 50 µM | > 50 µM | inactive | > 50 µM | > 50 µM | – | > 50 µM | – | > 50 µM | inactive | > 50 µM | inactive | inactive | inactive | > 50 µM | inactive | inactive |
| O=Cc1cc(=O)[nH]c(=O)n1[C@@H]1O[C@H](CO)[C@@H](O)[C@H]1O | inactive | Not Active | > 50 µM | > 50 µM | inactive | > 50 µM | > 50 µM | – | > 50 µM | – | > 50 µM | inactive | > 50 µM | inactive | inactive | inactive | > 50 µM | inactive | inactive |
| Cc1cc(=O)[nH]c(=O)n1[C@@H]1O[C@H](CO)[C@@H](O)[C@H]1O | inactive | Not Active | > 50 µM | > 50 µM | inactive | > 50 µM | > 50 µM | > 50 µM | > 50 µM | > 50 µM | > 50 µM | inactive | > 50 µM | inactive | inactive | inactive | > 50 µM | – | – |
| O=c1cc(I)n([C@@H]2O[C@H](CO)[C@@H](O)[C@H]2O)c(=O)[nH]1 | inactive | Not Active | > 50 µM | > 50 µM | inactive | 15.3 µM | 27.8 µM | > 50 µM | > 50 µM | > 50 µM | 18.9 µM | inactive | > 50 µM | inactive | inactive | inactive | > 50 µM | – | – |
| CNc1cc(=O)[nH]c(=O)n1[C@@H]1O[C@H](CO)[C@@H](O)[C@H]1O | inactive | Not Active | > 50 µM | > 50 µM | inactive | > 50 µM | > 50 µM | > 50 µM | > 50 µM | > 50 µM | > 50 µM | inactive | > 50 µM | inactive | inactive | inactive | > 50 µM | – | – |
| Nc1cc(=O)[nH]c(=O)n1[C@@H]1O[C@H](CO)[C@@H](O)[C@H]1O | inactive | Not Active | > 50 µM | > 50 µM | inactive | > 50 µM | > 50 µM | > 50 µM | > 50 µM | > 50 µM | > 50 µM | inactive | > 50 µM | inactive | inactive | inactive | > 50 µM | – | – |
| CN(C)c1cc(=O)[nH]c(=O)[nH]1 | inactive | Not Active | > 50 µM | > 50 µM | inactive | > 50 µM | > 50 µM | > 50 µM | > 50 µM | > 50 µM | > 50 µM | inactive | > 50 µM | inactive | inactive | inactive | > 50 µM | – | – |
| O=c1cc(O)n([C@@H]2O[C@H](CO)[C@@H](O)[C@H]2O)c(=O)[nH]1 | inactive | Not Active | > 50 µM | > 50 µM | inactive | > 50 µM | > 50 µM | > 50 µM | > 50 µM | > 50 µM | > 50 µM | inactive | > 50 µM | inactive | inactive | inactive | > 50 µM | – | – |
| CN(C)c1cc(=O)[nH]c(=O)n1[C@@H]1O[C@H](CO)[C@@H](O)[C@H]1O | inactive | Not Active | > 50 µM | > 50 µM | inactive | > 50 µM | > 50 µM | > 50 µM | > 50 µM | > 50 µM | > 50 µM | inactive | > 50 µM | inactive | inactive | inactive | > 50 µM | – | – |

From ChEMBL document CHEMBL1152809, “Structure-activity relationships of orotidine-5'-monophosphate decarboxylase inhibitors as anticancer agents” (J Med Chem, 2009)
